Measured values published in ChEMBL document CHEMBL4118104, “Design, Synthesis, and Evaluation of Orally Bioavailable Quinoline-Indole Derivatives as Innovative Multitarget-Directed Ligands: Promotion of Cell Proliferation in the Adult Murine Hippocampus for the Treatment of Alzheimer's Disease” (J Med Chem, 2018).

Assays:
[1] = AUC (0 to t) in Sprague-Dawley rat at 30 mg/kg, po by LC-MS/MS analysis; type: ADME, organism-based; conditions: in vivo
[2] = test system: Mus musculus; assay: Toxicity in double APP/PS1 transgenic Alzheimer's disease mouse model assessed as emesis-like behavior at 30 mg/kg/day, po for 80 days; type: organism-based; conditions: in vivo, 1920 h
Outline: (§1)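 APP/PS1 double-transgenic mice, six months old, dosed by intragastric infusion at 30 mg/kg/day in 0.5% CMC-Na for 80 consecutive days (n = 10). Vehicle mice and wild-type C57BL/6 mice received blank 0.5% CMC-Na. Body weight tracked daily; diarrhoea, emesis-like behaviour and mortality monitored. At sacrifice, brain, subcutaneous layer, stomach, intestines, heart, lung, liver, spleen, kidneys and other organs examined for expansion or carcinogenicity.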

[3] = MRT (0 to infinity) in Sprague-Dawley rat at 30 mg/kg, po by LC-MS/MS analysis; type: ADME, organism-based; conditions: in vivo
Outline: (§2)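 SD rats given a single oral gavage dose of 30 mg/kg, n = 3; plasma levels by LC-MS/MS; bioavailability computed against the 5 mg/kg intravenous arm.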

[4] = test system: Mus musculus; assay: Cognition enhancement activity in double APP/PS1 transgenic Alzheimer's disease mouse model assessed as swimming path length in virtual platform at 30 mg/kg/day, po for 80 days by Morris water maze test (reference value: 9.1 +/- 2.8 cm); type: functional
Outline: (§3)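 APP/PS1 mice, six months old, gavaged 30 mg/kg/day in 0.5% CMC-Na for 80 days. Probe trial was a single 90 s free swim with the platform absent; effective region is twice the platform diameter. n = 10, mean ± SD, two-way ANOVA.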

[5] = test system: Mus musculus; assay: Toxicity in double APP/PS1 transgenic Alzheimer's disease mouse model assessed as carcinogenicity in subcutaneous layer at 30 mg/kg/day, po for 80 days; type: organism-based; conditions: in vivo, 1920 h; outline: as §1
[6] = test system: Mus musculus; assay: Induction of cell proliferation in C57BL/6 mouse hippocampal neurons in CA1 region assessed as BrdU-incorporation at 30 mg/kg, po administered via gavage for 7 days by immunohistochemical analysis (reference value: 2.3%); type: functional
Outline: (§4)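 C57BL/6 mice, 12 weeks old, n = 6, individually housed beforehand without wheels. Compound gavaged 30 mg/kg/day for 7 days with daily IP BrdU 50 mg/kg; BrdU+ cells counted by immunohistochemistry per hippocampal volume; two-way ANOVA.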

[7] = test system: Mus musculus; assay: Toxicity in C57BL/6 mouse assessed as macroscopic abnormalities of spleen at 677 to 2000 mg/kg, ig after 14 consecutive days; type: organism-based; conditions: in vivo, po
[8] = test system: Mus musculus; assay: Toxicity in C57BL/6 mouse assessed as macroscopic abnormalities of stomach at 677 to 2000 mg/kg, ig after 14 consecutive days; type: organism-based; conditions: in vivo, po
[9] = Oral bioavailability in Sprague-Dawley rat at 30 mg/kg by LC-MS/MS analysis; type: ADME, organism-based; conditions: in vivo; outline: as §2
[10] = MRT (0 to t) in Sprague-Dawley rat at 30 mg/kg, po by LC-MS/MS analysis; type: ADME, organism-based; conditions: in vivo; outline: as §2
[11] = MRT (0 to t) in Sprague-Dawley rat at 5 mg/kg, iv administered as single dose by LC-MS/MS analysis; type: ADME, organism-based; conditions: in vivo
[12] = test system: Mus musculus; assay: Cognition enhancement activity in double APP/PS1 transgenic Alzheimer's disease mouse model assessed as time spent in effective region at 30 mg/kg/day, po for 80 days by Morris water maze test (reference value: 9.0 +/- 3.8 sec); type: functional; outline: as §3
[13] = test system: Mus musculus; assay: Toxicity in C57BL/6 mouse assessed as macroscopic abnormalities of lung at 677 to 2000 mg/kg, ig after 14 consecutive days; type: organism-based; conditions: in vivo, po, 336 h
[14] = test system: Mus musculus; assay: Cognition enhancement activity in double APP/PS1 transgenic Alzheimer's disease mouse model assessed as time spent in correct quadrant at 30 mg/kg/day, po for 80 days by Morris water maze test (reference value: 20.6 +/- 4.4 sec); type: functional; outline: as §3
[15] = test system: Mus musculus; assay: Toxicity in C57BL/6 mouse assessed as effect on body weight at 677 to 2000 mg/kg, ig measured continuously during first 4 hrs, intermittently for following 24 hrs and occasionally thereafter for 14 consecutive days; type: organism-based; conditions: in vivo, po
[16] = test system: Mus musculus; assay: Toxicity in double APP/PS1 transgenic Alzheimer's disease mouse model assessed as increase in mortality at 30 mg/kg/day, po for 80 days; type: organism-based; conditions: in vivo, 1920 h; outline: as §1
[17] = test system: Mus musculus; assay: Induction of cell proliferation in C57BL/6 mouse hippocampal neurons in CA1 region assessed as BrdU-incorporation at 0.5 uL/hr, icv for 7 days by immunohistochemical analysis (reference value: 3.2%); type: functional
[18] = test system: Mus musculus; assay: Induction of cell proliferation in C57BL/6 mouse hippocampal neurons in DG region assessed as BrdU-incorporation at 0.5 uL/hr, icv for 7 days by immunohistochemical analysis (reference value: 7.8%); type: functional
[19] = Clearance in Sprague-Dawley rat at 5 mg/kg, iv administered as single dose by LC-MS/MS analysis; type: ADME, organism-based; conditions: in vivo
Outline: (§5)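 SD rats given 5 mg/kg intravenously, n = 3; pharmacokinetic parameters derived from plasma concentrations.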

[20] = Half life in Sprague-Dawley rat at 30 mg/kg, po by LC-MS/MS analysis; type: ADME, organism-based; conditions: in vivo
[21] = test system: Mus musculus; assay: Cognition enhancement activity in double APP/PS1 transgenic Alzheimer's disease mouse model assessed as swimming path length in effective region at 30 mg/kg/day, po for 80 days by Morris water maze test (reference value: 44.2 +/- 4.9 cm); type: functional; outline: as §3
[22] = test system: Mus musculus; assay: Toxicity in C57BL/6 mouse assessed as effect on water intake at 677 to 2000 mg/kg, ig measured continuously during first 4 hrs, intermittently for following 24 hrs and occasionally thereafter for 14 consecutive days; type: organism-based; conditions: in vivo, po
[23] = test system: Mus musculus; assay: Antialzheimer activity in double APP/PS1 transgenic Alzheimer's disease mouse model assessed as reduction in amyloid beta burden at 30 mg/kg/day, po for 80 days by immunochemical staining-based analysis relative to control; type: functional; parameters: scale not given: the % may be the effect or the level left
Outline: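 APP/PS1 mice gavaged 30 mg/kg/day for 80 days (n = 10). Coronal sections immunostained with mOC64 anti-Aβ antibody; plaque burden is the percent area of a half coronal hemisphere.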

[24] = test system: Mus musculus; assay: Toxicity in double APP/PS1 transgenic Alzheimer's disease mouse model assessed as carcinogenicity in intestine at 30 mg/kg/day, po for 80 days; type: organism-based; conditions: in vivo, 1920 h; outline: as §1
[25] = test system: Mus musculus; assay: Induction of cell proliferation in C57BL/6 mouse hippocampal neurons in DG region assessed as BrdU-incorporation at 30 mg/kg, po administered via gavage for 7 days by immunohistochemical analysis (reference value: 2.2%); type: functional; outline: as §4
[26] = test system: Mus musculus; assay: Cognition enhancement activity in double APP/PS1 transgenic Alzheimer's disease mouse model assessed as time spent in virtual platform at 30 mg/kg/day, po for 80 days by Morris water maze test (reference value: 1.9 +/- 0.2 sec); type: functional; outline: as §3
[27] = AUC (0 to infinity) in Sprague-Dawley rat at 5 mg/kg, iv administered as single dose by LC-MS/MS analysis; type: ADME, organism-based; parameters: dose 5 mg/kg, time infinity, route intravenous; conditions: in vivo; outline: as §5
[28] = Half life in Sprague-Dawley rat at 5 mg/kg, iv administered as single dose by LC-MS/MS analysis; type: ADME, organism-based; conditions: in vivo; outline: as §5
[29] = Drug uptake in Sprague-Dawley rat plasma at 30 mg/kg, po after 1 hr by LC-MS/MS analysis; type: ADME, organism-based
Outline: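 SD rats, single oral gavage 30 mg/kg, n = 3; plasma and brain drug levels taken 1 h after dosing, measured by LC-MS/MS.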

| SMILES | Activity [2] | Activity [4] | Activity [5] | Activity [6] | Activity [7] | Activity [8] | Time [12] | Activity [13] | Time [14] | Activity [15] | Activity [16] | Activity [17] | Activity [18] | Activity [21] | Activity [22] | Activity [23] | Activity [24] | Activity [25] | Time [26] | further results |
| --- | --- | --- | --- | --- | --- | --- | --- | --- | --- | --- | --- | --- | --- | --- | --- | --- | --- | --- | --- | --- |
| Cl.Oc1ccc2[nH]c(-c3ccc4c(Cl)cc(Cl)c(O)c4n3)cc2c1 | Non-Toxic | 22.1 cm | Non-Toxic | 21.1% | Non-Toxic | Non-Toxic | 18 s | Non-Toxic | 27.4 s | Non-Toxic | Non-Toxic | 50.1% | 41.3% | 71.3 cm | Non-Toxic | <=54% | Non-Toxic | 30.6% | 3.2 s | AUC(0-t) [1]: 1500 ng·h/mL; MRT inf [3]: 4.88 h; bioavailability [9]: 14.1%; MRT last [10]: 2.53 h; MRT last [11]: 0.38 h; clearance [19]: 39.3 mL/min/kg; half-life [20]: 3.58 h; AUC(0-inf) [27]: 2120 ng·h/mL; half-life [28]: 0.93 h; concentration at 1 h [29]: 902 ng/g |
| Cl.Oc1c(Cl)cc(Cl)c2ccc(-c3cc4cc5c(cc4[nH]3)OCO5)nc12 | Non-Toxic | 15 cm | Non-Toxic | 14.6% | Non-Toxic | Non-Toxic | 16.7 s | Non-Toxic | 24 s | Non-Toxic | Non-Toxic | 49.8% | 31.2% | 65.5 cm | Non-Toxic | 26% | Non-Toxic | 17% | 2.6 s | – |
